The record followed here is ChEMBL document CHEMBL3627606, “Development of Novel, CNS Penetrant Positive Allosteric Modulators for the Metabotropic Glutamate Receptor Subtype 1 (mGlu1), Based on an N-(3-Chloro-4-(1,3-dioxoisoindolin-2-yl)phenyl)-3-methylfuran-2-carboxamide Scaffold, That Potentiate Wild Type and Mutant mGlu1 Receptors Found in …” (J Med Chem, 2015).

Data set [1] concerns the target Metabotropic glutamate receptor 4 (Homo sapiens, UniProt Q14833). Kind of data set: Positive allosteric modulation of human mGlu4 receptor assessed as potentiation of glutamate-induced calcium mobiliztion by cell based assay. In kind it is functional. Conditions: read-out: EC50.
The target of data set [2] is Metabotropic glutamate receptor 1 (Homo sapiens, UniProt Q13255). Kind of data set: Agonist activity at human mGlu1 receptor in HEK293 cells assessed as calcium mobilization at 10 uM by Fluo-4AM dye based fluorescence analysis. In kind it is functional, cell-based. In general terms: A change in cytosolic calcium serves as a functional read-out for many receptors and channels.

The target in data set [3] is Metabotropic glutamate receptor 3 (Homo sapiens) (UniProt Q14832). Kind of data set: Positive allosteric modulation of mGlu3 receptor (unknown origin) assessed as potentiation of glutamate-induced response by cell-based assay. The gist of the method:
(§1)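 Selectivity counterscreen at the other mGlu subtypes using the standard fold-shift paradigm. Compound was tested at 10 μM against the glutamate concentration-response curve, and the shift of that curve was read.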

For data set [4], the target named is Metabotropic glutamate receptor 5 (Homo sapiens) (UniProt P41594). Kind of data set: Positive allosteric modulation of mGlu5 receptor (unknown origin) assessed as potentiation of glutamate-induced response by cell-based assay. An outline of the steps: as §1
Data set [5] has as its target Cytochrome P450 2C9 (Homo sapiens, UniProt P11712). The experiment in a line: Inhibition of CYP2C9 in human liver microsomes by LC-MS/MS analysis. The class given is ADME.
In data set [6] the test system is Metabotropic glutamate receptor 1 (Homo sapiens), Q13255 [P729T]. Kind of data set: Agonist activity at human mGlu1 P729T mutant receptor expressed in HEK293 cells assessed as calcium mobilization at > 1 uM uM by Fluo-4AM dye based fluorescence analysis. The class given is functional, cell-based.
The subject of data set [7] is Mus musculus. Kind of data set: Toxicity in C57BL/6 mouse assessed as seizure activity at 100 mg/kg, ip administered as single dose measured for 3 hrs. In kind it is organism-based. The following applies: in vivo. The gist of the method:
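Male C57Bl/6 mice (25−30 g) dosed ip in 10% Tween 80 at 10 mL/kg: the mGlu5 ago-PAM at 1 or 3 mg/kg, the mGlu1 PAMs at 100 mg/kg. Behaviour was monitored continuously for 3 h and scored on a modified Racine scale (0−5).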

The test system of data set [8] is Rattus norvegicus. The experiment in a line: Volume of distribution at steady state in Sprague-Dawley rat at 0.2 mg/kg, iv by LC-MS/MS analysis. Conditions: in vivo.
A short description of data set [9]: Drug concentration in Sprague-Dawley rat brain at 0.2 mg/kg, iv after 0.25 hrs by LC-MS/MS analysis. Conditions: read-out: Drug uptake.

Sequence of Metabotropic glutamate receptor 4 (Q14833 whole entry): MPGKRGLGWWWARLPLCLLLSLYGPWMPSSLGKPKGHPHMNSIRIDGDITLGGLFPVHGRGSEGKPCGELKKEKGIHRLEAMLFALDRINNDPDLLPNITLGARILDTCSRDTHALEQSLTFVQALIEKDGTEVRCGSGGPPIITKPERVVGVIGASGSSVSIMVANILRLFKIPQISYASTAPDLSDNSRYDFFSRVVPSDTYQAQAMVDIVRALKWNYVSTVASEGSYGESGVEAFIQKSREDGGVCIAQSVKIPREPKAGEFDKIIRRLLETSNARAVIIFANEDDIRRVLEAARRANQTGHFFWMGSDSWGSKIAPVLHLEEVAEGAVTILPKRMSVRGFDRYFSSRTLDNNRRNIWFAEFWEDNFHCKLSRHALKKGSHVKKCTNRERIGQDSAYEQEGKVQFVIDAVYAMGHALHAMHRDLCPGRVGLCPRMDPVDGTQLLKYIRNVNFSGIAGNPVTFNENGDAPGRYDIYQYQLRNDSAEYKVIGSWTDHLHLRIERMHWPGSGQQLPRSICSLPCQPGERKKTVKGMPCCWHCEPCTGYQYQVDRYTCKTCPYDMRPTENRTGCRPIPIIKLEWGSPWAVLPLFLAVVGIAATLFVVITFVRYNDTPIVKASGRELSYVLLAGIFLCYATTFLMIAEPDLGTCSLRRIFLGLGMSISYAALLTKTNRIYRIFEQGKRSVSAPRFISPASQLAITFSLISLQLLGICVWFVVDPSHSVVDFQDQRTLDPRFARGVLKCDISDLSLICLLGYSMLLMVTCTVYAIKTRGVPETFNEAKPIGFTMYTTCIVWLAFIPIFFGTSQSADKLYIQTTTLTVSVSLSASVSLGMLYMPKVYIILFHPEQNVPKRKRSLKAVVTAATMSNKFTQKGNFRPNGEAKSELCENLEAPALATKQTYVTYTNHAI
Sequence of Metabotropic glutamate receptor 3 (Homo sapiens) (Q14832 23-879 limits assumed): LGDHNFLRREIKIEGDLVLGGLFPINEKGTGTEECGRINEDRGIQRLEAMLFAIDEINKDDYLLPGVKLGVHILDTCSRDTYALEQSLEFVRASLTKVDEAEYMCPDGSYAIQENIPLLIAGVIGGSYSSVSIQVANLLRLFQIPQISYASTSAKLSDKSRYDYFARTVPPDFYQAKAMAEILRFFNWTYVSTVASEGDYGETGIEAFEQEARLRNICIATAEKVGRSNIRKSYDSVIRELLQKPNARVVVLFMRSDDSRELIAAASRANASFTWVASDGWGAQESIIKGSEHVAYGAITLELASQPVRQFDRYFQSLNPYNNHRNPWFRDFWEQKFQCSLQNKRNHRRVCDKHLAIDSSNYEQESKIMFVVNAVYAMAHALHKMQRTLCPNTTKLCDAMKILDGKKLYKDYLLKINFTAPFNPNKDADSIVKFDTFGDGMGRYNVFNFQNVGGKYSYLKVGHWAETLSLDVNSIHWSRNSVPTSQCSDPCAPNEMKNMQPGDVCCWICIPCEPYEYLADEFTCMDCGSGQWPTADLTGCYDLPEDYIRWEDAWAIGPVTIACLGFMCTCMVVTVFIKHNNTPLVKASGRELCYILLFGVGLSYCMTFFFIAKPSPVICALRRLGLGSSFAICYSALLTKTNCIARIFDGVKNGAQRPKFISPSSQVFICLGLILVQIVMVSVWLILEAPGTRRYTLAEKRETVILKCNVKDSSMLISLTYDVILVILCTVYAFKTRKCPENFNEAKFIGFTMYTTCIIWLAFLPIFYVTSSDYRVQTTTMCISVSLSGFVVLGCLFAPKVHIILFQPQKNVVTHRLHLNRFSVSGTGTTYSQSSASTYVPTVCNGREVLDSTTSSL
Sequence of Metabotropic glutamate receptor 1 (Homo sapiens), Q13255 [P729T] (Q13255 whole entry P729T): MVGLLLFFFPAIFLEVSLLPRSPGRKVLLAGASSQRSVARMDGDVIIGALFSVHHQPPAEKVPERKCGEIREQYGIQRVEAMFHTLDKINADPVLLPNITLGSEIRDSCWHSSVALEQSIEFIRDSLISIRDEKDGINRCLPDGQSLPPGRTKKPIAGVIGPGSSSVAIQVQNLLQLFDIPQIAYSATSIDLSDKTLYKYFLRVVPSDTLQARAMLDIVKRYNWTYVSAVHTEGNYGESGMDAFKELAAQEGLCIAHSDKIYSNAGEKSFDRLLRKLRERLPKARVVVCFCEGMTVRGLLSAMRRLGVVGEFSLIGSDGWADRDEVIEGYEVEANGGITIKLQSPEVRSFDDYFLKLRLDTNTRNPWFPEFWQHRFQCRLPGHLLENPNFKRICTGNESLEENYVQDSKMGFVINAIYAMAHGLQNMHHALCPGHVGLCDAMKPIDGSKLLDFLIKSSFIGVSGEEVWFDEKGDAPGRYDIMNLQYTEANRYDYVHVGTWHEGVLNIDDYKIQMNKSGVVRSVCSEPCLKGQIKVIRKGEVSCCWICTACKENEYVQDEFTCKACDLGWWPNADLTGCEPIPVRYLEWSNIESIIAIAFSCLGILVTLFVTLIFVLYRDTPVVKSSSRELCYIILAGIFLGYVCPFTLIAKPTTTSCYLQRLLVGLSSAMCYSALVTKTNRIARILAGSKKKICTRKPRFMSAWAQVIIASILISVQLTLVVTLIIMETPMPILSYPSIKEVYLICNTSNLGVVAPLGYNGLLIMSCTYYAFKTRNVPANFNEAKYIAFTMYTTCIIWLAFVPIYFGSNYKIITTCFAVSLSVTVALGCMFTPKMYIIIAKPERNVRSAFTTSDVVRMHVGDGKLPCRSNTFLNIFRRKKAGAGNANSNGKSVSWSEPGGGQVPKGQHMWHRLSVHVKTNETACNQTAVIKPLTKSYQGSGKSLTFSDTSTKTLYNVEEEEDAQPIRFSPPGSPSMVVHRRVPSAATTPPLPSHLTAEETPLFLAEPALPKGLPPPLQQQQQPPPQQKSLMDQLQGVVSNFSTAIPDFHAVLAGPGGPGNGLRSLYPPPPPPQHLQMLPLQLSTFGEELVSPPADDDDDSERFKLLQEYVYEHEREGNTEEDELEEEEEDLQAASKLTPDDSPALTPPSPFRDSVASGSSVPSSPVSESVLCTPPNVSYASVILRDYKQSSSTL
Sequence of Metabotropic glutamate receptor 5 (Homo sapiens) (P41594 21-1212 limits assumed): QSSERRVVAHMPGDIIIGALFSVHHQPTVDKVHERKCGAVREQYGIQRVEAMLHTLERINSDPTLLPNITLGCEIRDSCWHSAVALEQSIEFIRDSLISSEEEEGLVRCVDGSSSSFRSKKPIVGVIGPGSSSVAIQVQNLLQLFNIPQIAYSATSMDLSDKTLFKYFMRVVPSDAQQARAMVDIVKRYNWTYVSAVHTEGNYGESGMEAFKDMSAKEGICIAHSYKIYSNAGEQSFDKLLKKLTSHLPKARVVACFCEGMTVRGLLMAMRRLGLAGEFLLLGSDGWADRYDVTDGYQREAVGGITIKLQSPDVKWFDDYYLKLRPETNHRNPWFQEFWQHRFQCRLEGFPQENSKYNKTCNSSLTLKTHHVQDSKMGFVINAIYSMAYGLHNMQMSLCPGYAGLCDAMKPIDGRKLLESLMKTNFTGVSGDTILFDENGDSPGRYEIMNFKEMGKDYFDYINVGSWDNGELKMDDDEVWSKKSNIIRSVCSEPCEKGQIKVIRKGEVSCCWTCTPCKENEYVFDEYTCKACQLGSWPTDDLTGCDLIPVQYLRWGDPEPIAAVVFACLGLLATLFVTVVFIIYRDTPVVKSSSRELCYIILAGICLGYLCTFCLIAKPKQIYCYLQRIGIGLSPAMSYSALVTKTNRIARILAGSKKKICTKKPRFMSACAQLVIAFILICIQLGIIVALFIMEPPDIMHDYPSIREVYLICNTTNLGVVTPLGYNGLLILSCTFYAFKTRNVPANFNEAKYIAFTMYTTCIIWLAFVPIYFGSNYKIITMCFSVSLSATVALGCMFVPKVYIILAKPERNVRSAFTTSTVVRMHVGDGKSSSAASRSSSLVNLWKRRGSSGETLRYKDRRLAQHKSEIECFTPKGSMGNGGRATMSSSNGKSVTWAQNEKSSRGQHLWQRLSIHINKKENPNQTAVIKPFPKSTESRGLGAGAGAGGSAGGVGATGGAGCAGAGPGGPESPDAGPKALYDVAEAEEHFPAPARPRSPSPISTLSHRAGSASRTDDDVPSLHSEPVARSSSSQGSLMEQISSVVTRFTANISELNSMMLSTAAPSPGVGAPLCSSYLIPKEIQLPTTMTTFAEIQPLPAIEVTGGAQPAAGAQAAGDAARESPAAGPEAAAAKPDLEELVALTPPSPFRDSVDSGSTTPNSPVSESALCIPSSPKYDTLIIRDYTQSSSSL
Sequence of Cytochrome P450 2C9 (P11712 whole entry): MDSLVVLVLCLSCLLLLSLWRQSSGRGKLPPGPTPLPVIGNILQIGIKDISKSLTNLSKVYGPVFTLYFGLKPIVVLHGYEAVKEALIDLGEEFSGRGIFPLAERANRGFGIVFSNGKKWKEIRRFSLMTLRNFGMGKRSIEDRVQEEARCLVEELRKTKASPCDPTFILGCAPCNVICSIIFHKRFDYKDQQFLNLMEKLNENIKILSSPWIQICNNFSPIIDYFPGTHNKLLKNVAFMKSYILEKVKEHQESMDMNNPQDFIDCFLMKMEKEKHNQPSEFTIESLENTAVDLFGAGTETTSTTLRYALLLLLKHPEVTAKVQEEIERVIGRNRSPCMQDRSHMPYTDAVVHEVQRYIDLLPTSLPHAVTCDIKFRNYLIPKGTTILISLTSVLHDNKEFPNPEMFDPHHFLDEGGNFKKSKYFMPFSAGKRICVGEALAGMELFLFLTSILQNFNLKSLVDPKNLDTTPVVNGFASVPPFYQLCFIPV

Turning to `Cc1ccoc1C(=O)Nc1ccc(N2C(=O)c3cccc(F)c3C2=O)c(Cl)c1`, the EC50 in [1] was 1.11 µM. Further, the Activity in data set [2] is 35%; in [6] it was 40%; in data set [7], “Non-toxic”. Also, the figures for the fold change (FC) in [3] and in data set [4] were under 2 and 2.7, respectively. The same compound displayed a half-maximal inhibitory concentration (IC50) in [5] of 6.45 µM. Besides, in data set [8], the volume of distribution (Vdss) was determined as 0.85 L/kg. The concentration at 0.25 h in data set [9] turned out to be 204 ng/mL.

A word on the EC50: it is the concentration giving half of the maximal effect. What is called IC50 is the concentration needed to halve the response being measured. High values mean weaker potency in that assay, low ones greater potency in that assay. The Vdss is the apparent volume that relates the amount in the body to the concentration in plasma or blood. Low values mean confinement near the circulation, high ones extensive tissue distribution.
